From ChEMBL document CHEMBL1123696, “1H NMR study of degradation mechanisms of oxacephem derivatives with various 3'-substituents in alkaline solution” (J Med Chem, 1987)

What was measured:
Format in all cases: ADME
[1] = Pseudo first order rate constant of the beta-lactam ring cleavage determined from 1H NMR spectra
In short: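 Oxacephem (about 1×10^-2 M initial) in 0.2 M deuteriated carbonate buffer, pD 10.4, μ = 0.5, held at 35 ± 0.5 °C. β-Lactam loss followed by 1H NMR with 64 acquisitions per spectrum. Pseudo-first-order constant from regression of residual oxacephem fraction against time in hours.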

[2] = Pseudo first order rate constant of the beta-lactam ring cleavage determined from UV spectra (pH 10, 35 degree C)
In short: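 Oxacephem at about 7.5×10^-5 M initial in 0.008 M carbonate buffer, μ = 0.1, 35.0 ± 0.2 °C. Loss of UV absorbance near 260 nm recorded continuously over time. Pseudo-first-order constant for β-lactam cleavage obtained by the Guggenheim method.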

[3] = Pseudo first order rate constant of the beta-lactam ring cleavage determined from 1H NMR spectra; value is corrected for parallel correction.
In short: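 Degradation in 0.2 M deuteriated carbonate buffer, pD 10.4, μ = 0.5, 35 °C, oxacephem about 1×10^-2 M. Time courses of parent and products were recorded by 1H NMR. Rate constants came from kinetic analysis of a parallel-reaction scheme fitted to the experimental curves, which separates the OH− contribution to β-lactam cleavage.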

| k obs [1] | k obs [2] | k obs [3] | Compound |
| --- | --- | --- | --- |
| 1.39 h⁻¹ | 1.26 h⁻¹ |  | CO[C@@]1([N-]C(=O)Cc2ccccc2)C(=O)N2C(C(=O)[O-])=C(C[n+]3ccccc3)CO[C@@H]21.[Na+] |
| 0.164 h⁻¹ | 0.139 h⁻¹ |  | CO[C@@]1(NC(=O)Cc2ccccc2)C(=O)N2C(C(=O)[O-])=C(CO)CO[C@@H]21.[Na+] |
| 0.204 h⁻¹ | 0.144 h⁻¹ |  | COCC1=C(C(=O)[O-])N2C(=O)[C@](NC(=O)Cc3ccccc3)(OC)[C@H]2OC1.[Na+] |

Second part, the compound before the results:

| Compound | k obs [1] | k obs [2] | k obs [3] |
| --- | --- | --- | --- |
| CO[C@@]1(NC(=O)Cc2ccccc2)C(=O)N2C(C(=O)[O-])=C(C)CO[C@@H]21.[Na+] | 0.0484 h⁻¹ | 0.0346 h⁻¹ |  |
| CO[C@@]1(NC(=O)Cc2ccccc2)C(=O)N2C(C(=O)[O-])=C(CC#N)CO[C@@H]21.[Na+] | 0.289 h⁻¹ | 0.234 h⁻¹ |  |
| CO[C@@]1(NC(=O)Cc2ccccc2)C(=O)N2C(C(=O)[O-])=C(COC(N)=O)COC21.[Na+] (some centres undefined) | 0.45 h⁻¹ | 0.23 h⁻¹ |  |
| CO[C@@]1(NC(=O)Cc2ccccc2)C(=O)N2C(C(=O)[O-])=C(COC(C)=O)CO[C@@H]21.[Na+] | 0.255 h⁻¹ | 0.285 h⁻¹ | 0.308 h⁻¹ |
| CO[C@@]1(NC(=O)Cc2ccccc2)C(=O)N2C(C(=O)[O-])=C(CSC)CO[C@@H]21.[Na+] | 0.11 h⁻¹ | 0.101 h⁻¹ |  |
| CO[C@@]1(NC(=O)Cc2ccccc2)C(=O)N2C(C(=O)[O-])=C(CSc3nnnn3C)CO[C@@H]21.[Na+] | 0.192 h⁻¹ | 0.204 h⁻¹ |  |
